Experimental findings from ChEMBL document CHEMBL4385642, “Optimization and biological evaluation of nicotinamide derivatives as Aurora kinase inhibitors” (Bioorg Med Chem, 2019) are described below.

Experiment [1] has as its target T1, Aurora kinase A (Homo sapiens) (UniProt O14965).
T1 sequence (whole entry): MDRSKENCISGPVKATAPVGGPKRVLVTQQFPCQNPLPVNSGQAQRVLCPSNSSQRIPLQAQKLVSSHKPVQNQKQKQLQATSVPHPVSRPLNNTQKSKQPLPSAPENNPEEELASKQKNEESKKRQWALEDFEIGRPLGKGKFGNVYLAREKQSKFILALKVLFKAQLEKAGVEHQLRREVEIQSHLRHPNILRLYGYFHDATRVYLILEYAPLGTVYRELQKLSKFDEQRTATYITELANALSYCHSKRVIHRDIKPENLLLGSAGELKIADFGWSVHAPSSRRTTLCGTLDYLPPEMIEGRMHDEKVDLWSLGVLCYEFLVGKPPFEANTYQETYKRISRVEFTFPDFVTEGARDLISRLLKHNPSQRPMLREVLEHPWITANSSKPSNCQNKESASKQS
Briefly: Inhibition of Aurora A (unknown origin) at 0.2 uM pre-incubated for 10 mins before FAM-labeled peptide substrate addition by mobility shift assay relative to control.

Experiment [2] relates to SW-620. Briefly: Cytotoxicity in human SW620 cells assessed as reduction in cell viability incubated for 72 hrs by MTT assay. In kind it is functional, cell-based. The settings on record: SW-620, 72 h. The method in brief:
(§1)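 Cells in DMEM or RPMI 1640 with 10% FBS and 1% penicillin/streptomycin were seeded at 6 × 10^3/well and grown 24 h at 37 °C, 5% CO2. They were exposed 72 h to graded compound concentrations (DMSO under 0.1%). MTT (5 mg/mL, 10 µL) was added for 4 h at 37 °C and formazan dissolved in DMSO. A492 was read against a 630 nm reference, and IC50 came from concentration–response curves.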

A further experiment concerns NCI-H1975. The experiment is described as follows: Cytotoxicity in human NCI-H1975 cells assessed as reduction in cell viability incubated for 72 hrs by MTT assay. The format is functional, cell-based. Particulars: NCI-H1975, 72 h. In outline:
as §1

Experiment [3] has as its target Aurora kinase B (Homo sapiens) (UniProt Q96GD4). Briefly: Inhibition of Aurora B (unknown origin) at 0.2 uM pre-incubated for 10 mins before FAM-labeled peptide substrate addition by mobility shift assay relative to control.
The subject of a further experiment is HeLa. The experiment is described as follows: Cytotoxicity in human HeLa cells assessed as reduction in cell viability incubated for 72 hrs by MTT assay. In kind it is functional, cell-based. In outline:
as §1
In general terms: Tetrazolium dyes change colour on reduction, which living cells bring about.

Another experiment concerns HT-29. The experiment is described as follows: Cytotoxicity in human HT-29 cells assessed as reduction in cell viability incubated for 72 hrs by MTT assay. In kind it is functional, cell-based. Particulars: HT-29, 72 h. The method in brief: as §1
In experiment [4] the test system is SW-620. The experiment is described as follows: Antiproliferative activity against human SW620 cells assessed as cell confluence level at 10 ug/ml incubated up to 84 hrs and measured every 1 hr by IncuCyte live-cell imaging assay (reference value: 86.5%). The format is functional. The method in brief:
(§2)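 SW620 cells seeded at 5 × 10^3/well and grown 24 h at 37 °C, 5% CO2 inside the IncuCyte. Compounds were then added at 0.12–10.0 µg/mL, with 0.1% DMSO as vehicle control. Phase-contrast images were taken with a 10× objective every 1 h for 84 h. Confluence was scored from the images, in triplicate.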

The subject of experiment [5] is SW-620. The experiment is described as follows: Antiproliferative activity against human SW620 cells assessed as cell confluence level at 10 ug/ml incubated up to 84 hrs and measured every 1 hr by phase contrast microscopy (reference value: 86.5%). In kind it is functional. The method in brief: as §2
Experiment [6] has as its system SW-620. Briefly: Antiproliferative activity against human SW620 cells assessed as effect on cell confluence level at 0.12 to 3.33 ug/ml incubated up to 84 hrs and measured every 1 hr by IncuCyte live-cell imaging assay. In kind it is functional, cell-based. In outline: as §2
Experiment [7] relates to SW-620. Briefly: Antiproliferative activity against human SW620 cells assessed as effect on cell confluence level at 0.12 to 3.33 ug/ml incubated up to 84 hrs and measured every 1 hr by phase contrast microscopy. The format is functional, cell-based. The method in brief: as §2
In experiment [8] the test system is SW-620. The experiment is described as follows: Induction of apoptosis in human SW620 cells at 3.33 ug/ml incubated for 36 hrs by IncuCyte live-cell imaging assay. The format is functional, cell-based. In outline: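 Apoptosis kinetics by IncuCyte imaging: SW620 cells at 5 × 10^3/well were pre-grown 24 h at 37 °C, 5% CO2, then given compound (0.12–10.0 µg/mL) or 0.1% DMSO. Green-fluorescent apoptotic cells were counted on images taken with a 10× objective every 1 h over 48 h, in triplicate.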

The test system of experiment [9] is SW-620. Briefly: Cytotoxicity against human SW620 cells assessed as increase in dead cell number at 10 ug/ml incubated for 5 hrs by IncuCyte live-cell imaging assay. In kind it is functional, cell-based. In outline: (§3)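 Live-cell kinetic imaging of SW620 cells (5 × 10^3/well, 24 h pre-culture at 37 °C, 5% CO2) exposed to 0.12–10.0 µg/mL compound or 0.1% DMSO. Red-fluorescent cells were counted as dead cells, imaged with a 10× objective hourly for 84 h, in triplicate.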

The subject of experiment [10] is SW-620. The experiment is described as follows: Cytotoxicity against human SW620 cells assessed as increase in dead cell number at 10 ug/ml incubated for 36 hrs by IncuCyte live-cell imaging assay. The format is functional, cell-based. The method in brief: as §3

Molecules are shown by their SMILES. pIC50: −log10 of the molar value. Active and inactive are the calls of the source. No cut-off for these calls is given here. Some results are limits rather than exact numbers.

Chain of Aurora kinase B (Homo sapiens) (Q96GD4 whole entry): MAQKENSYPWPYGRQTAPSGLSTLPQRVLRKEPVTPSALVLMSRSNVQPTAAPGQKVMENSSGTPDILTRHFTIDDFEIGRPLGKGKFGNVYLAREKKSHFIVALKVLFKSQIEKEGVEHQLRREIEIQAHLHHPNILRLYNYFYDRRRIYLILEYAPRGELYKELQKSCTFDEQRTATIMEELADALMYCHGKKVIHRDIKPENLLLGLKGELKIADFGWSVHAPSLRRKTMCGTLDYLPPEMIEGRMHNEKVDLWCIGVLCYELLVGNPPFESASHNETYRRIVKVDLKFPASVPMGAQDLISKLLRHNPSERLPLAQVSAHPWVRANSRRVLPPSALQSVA

Usually inhibition stands for the relative decrease from the control value, in per cent. As a reminder, the pIC50 is the IC50 on a negative log10 scale, so that one unit is a factor of ten. `COc1cc2nccc(Oc3ccc(NC(=O)c4cnc(Cl)cc4Nc4ccccc4Br)cc3)c2cc1OC`: the inhibition was 78.2% in [1] and 56.1% in [3]. In addition, the pIC50 in the experiment with SW-620 [2] is 5.16; in the experiment with NCI-H1975, 5.10; with HeLa it was < 4.70; with HT-29 it was < 4.70.

As to `COc1cc2nccc(Oc3ccc(NC(=O)c4cccnc4Nc4ccc(F)c(Br)c4)cc3F)c2cc1OC`, the inhibition in experiment [1] was 48.4%; in experiment [3] it was 40.7%. For the same compound, in the experiment on SW-620 [2], the pIC50 was 5.73.

As for `COc1cc2nccc(Oc3ccc(NC(=O)c4cnc5ccc(Br)cc5c4Nc4ccc(F)c(Br)c4)cc3F)c2cc1OC`, the inhibition in experiment [1] stood at 6.6%; in [3] it was 13.7%.

As to `COc1cc2nccc(Oc3ccc(NC(=O)c4c(Nc5ccc(F)c(Br)c5)cc(C)nc4Cl)cc3F)c2cc1OC`, the inhibition in experiment [1] was 0.6%; in experiment [3] it was 17.7%.

In the case of `COc1cc2nccc(Oc3ccc(NC(=O)c4cnc(Cl)cc4Nc4ccc(F)cc4)cc3)c2cc1OC`, the inhibition in experiment [1] stood at 47.1%; in experiment [3], 51.6%. Besides, the pIC50 in the experiment on SW-620 [2] is 5.17.

Consider `COc1cc2nccc(Oc3ccc(NC(=O)c4cnc(Cl)cc4Nc4cccc(Cl)c4)cc3)c2cc1OC`, for which the inhibition came to 55.1% in [1] and 31.9% in experiment [3]. In addition, the pIC50 with SW-620 [2] was 5.36.

As to `COc1cc2nccc(Oc3ccc(NC(=O)c4cn(C)c(=O)cc4Nc4ccccc4)cc3)c2cc1OC`, the inhibition was 40.9% in experiment [1] and 31.1% in experiment [3]. Also, the pIC50 with SW-620 [2] is 5.35.

For the compound `COc1cc2nccc(Oc3ccc(NC(=O)c4cnc(Cl)cc4Nc4ccccc4F)cc3)c2cc1OC`, the values for the inhibition in experiment [1] and in experiment [3] were 51.5% and 50.1%, respectively. The pIC50 with SW-620 [2] is 5.09.

Consider `COc1cc2nccc(Oc3ccc(NC(=O)c4cnc(Cl)cc4Nc4ccc(Cl)cc4)cc3)c2cc1OC`, for which the inhibition in experiment [1] came out at 51.9%; in experiment [3], 38.5%. The pIC50 with SW-620 [2] was 5.62.

On to `COc1cc2nccc(Oc3ccc(NC(=O)c4cnc(Cl)cc4Nc4cccc5ccccc45)cc3)c2cc1OC`, for which the values for the inhibition in [1] and in experiment [3] were 59.9% and 46.3%, respectively.

For the compound `COc1cc2nccc(Oc3ccc(NC(=O)c4cnc(Cl)cc4Nc4ccccc4Cl)cc3)c2cc1OC`, the inhibition in experiment [1] was determined as 68.3%; in experiment [3], 57.1%. For the same compound, the negative logarithm of the IC50 (pIC50) in the experiment with SW-620 [2] is 5.44.

On to `COc1cc2nccc(Oc3ccc(NC(=O)c4cnc(Cl)cc4Nc4cccc(F)c4)cc3)c2cc1OC`, for which the inhibition came to 48.6% in experiment [1] and 49.6% in experiment [3]. For the same compound, the pIC50 in the experiment with SW-620 [2] was 5.29.

With `COc1cc2nccc(Oc3ccc(NC(=O)C4(C(=O)Nc5ccc(F)cc5)CC4)cc3)c2cc1OC` [CABOZANTINIB], the Activity with SW-620 [4] and with SW-620 [5] was 40.9% throughout. Also, the negative-log IC50 (pIC50) is 5.47 with SW-620 [2], 5.18 in the experiment with NCI-H1975, < 4.70 in the experiment with HeLa and 5.02 in the experiment with HT-29. Moreover, in experiment [3], the inhibition was 38.3%. The result with SW-620 [6] and in the experiment on SW-620 [7] was inactive.

Consider `COc1cc2nccc(Oc3ccc(NC(=O)c4cnc(Cl)cc4Nc4ccc(Br)cc4F)cc3)c2cc1OC`, for which the inhibition worked out at 70% in [1] and 31.6% in experiment [3]. The results for the pIC50 with SW-620 [2], in the experiment with HeLa and in the experiment with HT-29 were 5.61, < 4.70 and < 4.70, respectively.

Take `COc1cc2nccc(Oc3ccc(NC(=O)c4c[nH]c(=O)cc4Nc4ccccc4)cc3)c2cc1OC`: the inhibition was 29.9% in experiment [1] and 38.7% in experiment [3]. Also, the negative-log IC50 (pIC50) in the experiment on SW-620 [2] was 4.72.

For `COc1cc2nccc(Oc3ccc(NC(=O)c4cnc(Cl)cc4Nc4ccccc4)cc3)c2cc1OC`, the figures for the inhibition in experiment [1] and in [3] were 48.2% and 52.1%, respectively. Moreover, the pIC50 with SW-620 [2] is 5.72.

As to `COc1cc2nccc(Oc3ccc(NC(=O)c4cnc(Cl)cc4Nc4ccc(F)c(Br)c4)cc3)c2cc1OC`, the Activity with SW-620 [4] and with SW-620 [5] was 42.6% in each case. For the same compound, the inhibition in experiment [1] was 81.3%; in experiment [3], 30.1%. The pIC50 with SW-620 [2] is 5.88; in the experiment on NCI-H1975, 5.45; with HeLa, < 4.70; in the experiment on HT-29, < 4.70. For the same compound, the outcome in the experiment with SW-620 [8], with SW-620 [6] and in the experiment on SW-620 [7] was inactive.

`COc1cc2nccc(Oc3ccc(NC(=O)c4cnc(Cl)cc4Nc4ccc(F)c(Br)c4)cc3F)c2cc1OC`: the result in the experiment on SW-620 [4], with SW-620 [5], in the experiment on SW-620 [8], in the experiment with SW-620 [6] and with SW-620 [7] was inactive. The inhibition in experiment [1] worked out at 82.9%; in [3], 30.5%. Besides, the pIC50 with SW-620 [2] is 6.21; with NCI-H1975 it was 5.97; in the experiment on HeLa, < 4.70; with HT-29, < 4.70. Besides, the outcome in the experiment on SW-620 [9] and with SW-620 [10] was Active.
